The values that follow come from ChEMBL document CHEMBL2021900, “Discovery of cariprazine (RGH-188): a novel antipsychotic acting on dopamine D3/D2 receptors” (Bioorg Med Chem Lett, 2012).

For one data set, the target named is D(2) dopamine receptor (Rattus norvegicus, UniProt P61169). As to the kind of experiment: Displacement of [3H]spiperone from dopamine D2 receptor in rat striatal membranes. The data set is classed as cell membranes, Membrane. The method, boiled down: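 Rat striatal membranes; [3H]spiperone 0.7 nM as radioligand; nonspecific binding defined with (+)-butaclamol. Ki values are means of two to four independent experiments, each with at least six concentrations in duplicate.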
(Displacement assays read how much labelled ligand stays bound in the presence of the test substance.)

A further data set has as its target D(3) dopamine receptor (Rattus norvegicus, UniProt P19020). Description: Displacement of [3H]spiperone from rat recombinant dopamine D3 receptor expressed in Sf9 cells.
Another data set deals with Mus musculus. As to the kind of experiment: Antipsychotic activity in po dosed CD1 mouse assessed as reduction of apomorphine-induced climbing behaviour administered 1 hr before apomorphine challenge measured after 10 to 16 mins. The data set is classed as functional.
For data set [1], the species on record is Rattus norvegicus. As to the kind of experiment: Selectivity ratio of Ki for adrenergic alpha-1 receptor in rat cerebral cortical membranes to Ki for rat recombinant dopamine D3 receptor. The data set is classed as cell membranes. The following applies: Membrane.
Data set [2] concerns the target T1, Adrenergic receptor alpha-1 (Rattus norvegicus, UniProt P15823+P23944+P43140).
T1 sequence (P15823 whole entry): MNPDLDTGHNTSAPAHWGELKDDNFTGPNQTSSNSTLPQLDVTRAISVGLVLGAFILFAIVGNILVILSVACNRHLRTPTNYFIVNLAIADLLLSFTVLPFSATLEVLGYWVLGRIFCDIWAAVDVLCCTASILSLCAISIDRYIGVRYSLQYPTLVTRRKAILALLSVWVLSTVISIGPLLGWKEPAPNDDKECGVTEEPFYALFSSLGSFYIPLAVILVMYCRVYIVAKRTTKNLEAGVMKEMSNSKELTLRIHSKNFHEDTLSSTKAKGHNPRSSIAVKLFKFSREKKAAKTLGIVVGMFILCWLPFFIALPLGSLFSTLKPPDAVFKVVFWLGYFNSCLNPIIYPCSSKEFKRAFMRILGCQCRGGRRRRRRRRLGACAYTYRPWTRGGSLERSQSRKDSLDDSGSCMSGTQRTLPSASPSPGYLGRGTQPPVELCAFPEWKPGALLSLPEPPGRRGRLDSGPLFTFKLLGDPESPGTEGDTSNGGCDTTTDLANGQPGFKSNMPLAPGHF
T1 sequence (P23944 whole entry): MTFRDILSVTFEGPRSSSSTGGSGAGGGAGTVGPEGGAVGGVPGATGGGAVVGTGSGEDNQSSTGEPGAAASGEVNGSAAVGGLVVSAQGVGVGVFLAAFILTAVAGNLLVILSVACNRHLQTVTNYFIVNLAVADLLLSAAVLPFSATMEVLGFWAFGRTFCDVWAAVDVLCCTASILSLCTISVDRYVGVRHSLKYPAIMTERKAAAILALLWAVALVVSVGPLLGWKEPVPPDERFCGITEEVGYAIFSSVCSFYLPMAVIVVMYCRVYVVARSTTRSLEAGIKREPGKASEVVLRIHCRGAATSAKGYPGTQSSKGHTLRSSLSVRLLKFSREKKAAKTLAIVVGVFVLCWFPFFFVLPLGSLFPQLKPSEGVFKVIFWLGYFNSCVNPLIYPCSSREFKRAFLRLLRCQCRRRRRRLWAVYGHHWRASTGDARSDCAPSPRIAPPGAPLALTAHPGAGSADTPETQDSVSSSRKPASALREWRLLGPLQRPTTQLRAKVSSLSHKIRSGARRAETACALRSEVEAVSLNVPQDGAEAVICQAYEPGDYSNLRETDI
T1 sequence (P43140 whole entry): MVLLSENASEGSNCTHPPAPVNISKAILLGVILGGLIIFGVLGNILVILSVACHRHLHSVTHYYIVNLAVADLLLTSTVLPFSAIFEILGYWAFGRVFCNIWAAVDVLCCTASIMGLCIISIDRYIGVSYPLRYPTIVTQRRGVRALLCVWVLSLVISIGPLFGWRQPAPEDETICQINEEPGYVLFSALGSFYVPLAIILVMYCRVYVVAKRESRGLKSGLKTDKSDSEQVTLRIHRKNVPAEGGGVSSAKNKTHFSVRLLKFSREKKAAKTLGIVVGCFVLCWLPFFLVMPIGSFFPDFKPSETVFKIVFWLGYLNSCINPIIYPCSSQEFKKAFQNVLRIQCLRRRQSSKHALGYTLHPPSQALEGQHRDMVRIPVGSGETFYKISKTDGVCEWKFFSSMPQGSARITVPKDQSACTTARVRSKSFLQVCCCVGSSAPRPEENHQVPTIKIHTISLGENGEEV
As to the kind of experiment: Displacement of [3H]-prazosin from adrenergic alpha-1 receptor in rat cerebral cortical membranes. The data set is classed as cell membranes, Membrane. The method, boiled down:
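Alpha-1 binding used rat cerebral cortical membranes with [3H]prazosin 0.5 nM, with phentolamine defining nonspecific binding. Ki values are means of two to four independent experiments, each with at least six concentrations in duplicate.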

Data set [3] in a line: Cmax in rat. The data set is classed as ADME, organism-based. The settings on record: in vivo.
Data set [4] relates to Rattus norvegicus. Description: Induction of catalepsy in po dosed rat. The data set is classed as organism-based. The following applies: in vivo.
Data set [5] can be described thus: Binding affinity to human dopamine D4.2 receptor.
The nature of data set [6]: Tmax in rat brain. The data set is classed as ADME, tissue-based.
Data set [7] is described as follows: Metabolic stability in human liver microsomes at 2.5 uM measured up to 20 mins. The data set is classed as ADME, Microsome. The settings on record: read-out: Stability. The method, boiled down: (§1)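 Compound incubated for up to 20 min with human or rat liver microsomes. Substrate consumption was followed over time; the plot was linear and was analysed by linear regression.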
For orientation: Liver microsomes are vesicles of endoplasmic reticulum, rich in cytochrome P450 enzymes.

The nature of data set [8]: Apparent terminal half life in iv or po dosed rat. The settings on record: in vivo, read-out: betat1/2(app) (converted). The data set is classed as ADME, organism-based.
The next data set has as its target D(1B) dopamine receptor (Homo sapiens, UniProt P21918). Description: Binding affinity to human dopamine D5 receptor.
Data set [9] can be described thus: Metabolic stability in rat liver microsomes at 2.5 uM measured up to 20 mins. The data set is classed as ADME, Microsome. The following applies: read-out: Stability. Put shortly:
as §1

A further data set deals with D(1A) dopamine receptor (Rattus norvegicus, UniProt P18901). Description: Binding affinity to rat dopamine D1 receptor.
The nature of data set [10]: Ratio of drug level in brain to plasma in iv or po dosed rat. The data set is classed as ADME, organism-based. The settings on record: read-out: BPR.
Data set [11] can be described thus: Oral bioavailability in rat. The data set is classed as ADME, organism-based. The following applies: in vivo.

Bounds are passed on as bounds.

Chain of D(3) dopamine receptor (P19020 whole entry): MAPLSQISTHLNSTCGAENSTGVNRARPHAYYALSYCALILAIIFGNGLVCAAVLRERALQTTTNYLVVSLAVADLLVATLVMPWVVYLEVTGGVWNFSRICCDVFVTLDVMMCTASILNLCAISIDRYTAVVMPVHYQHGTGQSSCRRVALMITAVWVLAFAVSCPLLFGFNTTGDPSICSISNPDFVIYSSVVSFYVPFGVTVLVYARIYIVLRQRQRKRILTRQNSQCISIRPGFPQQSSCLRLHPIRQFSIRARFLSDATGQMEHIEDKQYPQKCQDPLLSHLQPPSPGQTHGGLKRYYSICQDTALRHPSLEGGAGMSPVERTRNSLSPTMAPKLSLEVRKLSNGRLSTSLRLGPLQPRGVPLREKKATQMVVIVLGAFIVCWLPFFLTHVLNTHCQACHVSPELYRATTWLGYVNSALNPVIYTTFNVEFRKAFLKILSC
Chain of D(2) dopamine receptor (P61169 whole entry): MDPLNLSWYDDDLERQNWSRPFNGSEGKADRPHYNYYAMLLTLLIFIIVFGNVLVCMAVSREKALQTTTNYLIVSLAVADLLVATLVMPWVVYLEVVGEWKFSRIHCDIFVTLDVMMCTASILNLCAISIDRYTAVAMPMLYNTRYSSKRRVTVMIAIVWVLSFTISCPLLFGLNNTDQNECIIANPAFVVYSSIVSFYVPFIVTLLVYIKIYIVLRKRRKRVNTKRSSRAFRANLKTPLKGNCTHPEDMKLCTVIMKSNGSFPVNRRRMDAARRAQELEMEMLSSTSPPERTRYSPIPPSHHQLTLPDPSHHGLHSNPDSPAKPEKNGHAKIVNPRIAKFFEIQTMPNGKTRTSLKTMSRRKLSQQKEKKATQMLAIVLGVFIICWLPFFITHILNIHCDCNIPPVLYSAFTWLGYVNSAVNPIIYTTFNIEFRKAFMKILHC
Chain of D(1B) dopamine receptor (P21918 whole entry): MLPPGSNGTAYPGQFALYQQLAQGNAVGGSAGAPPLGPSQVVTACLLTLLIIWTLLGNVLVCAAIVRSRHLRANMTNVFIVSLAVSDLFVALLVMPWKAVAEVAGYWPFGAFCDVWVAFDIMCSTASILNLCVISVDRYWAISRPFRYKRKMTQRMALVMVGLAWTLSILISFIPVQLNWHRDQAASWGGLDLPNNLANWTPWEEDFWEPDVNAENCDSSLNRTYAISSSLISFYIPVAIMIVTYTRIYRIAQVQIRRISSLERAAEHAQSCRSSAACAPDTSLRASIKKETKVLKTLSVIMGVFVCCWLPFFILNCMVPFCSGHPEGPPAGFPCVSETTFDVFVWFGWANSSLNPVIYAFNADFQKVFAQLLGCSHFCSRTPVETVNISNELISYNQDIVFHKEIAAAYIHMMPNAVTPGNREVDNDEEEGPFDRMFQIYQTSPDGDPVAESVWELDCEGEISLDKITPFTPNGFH
Chain of D(1A) dopamine receptor (P18901 whole entry): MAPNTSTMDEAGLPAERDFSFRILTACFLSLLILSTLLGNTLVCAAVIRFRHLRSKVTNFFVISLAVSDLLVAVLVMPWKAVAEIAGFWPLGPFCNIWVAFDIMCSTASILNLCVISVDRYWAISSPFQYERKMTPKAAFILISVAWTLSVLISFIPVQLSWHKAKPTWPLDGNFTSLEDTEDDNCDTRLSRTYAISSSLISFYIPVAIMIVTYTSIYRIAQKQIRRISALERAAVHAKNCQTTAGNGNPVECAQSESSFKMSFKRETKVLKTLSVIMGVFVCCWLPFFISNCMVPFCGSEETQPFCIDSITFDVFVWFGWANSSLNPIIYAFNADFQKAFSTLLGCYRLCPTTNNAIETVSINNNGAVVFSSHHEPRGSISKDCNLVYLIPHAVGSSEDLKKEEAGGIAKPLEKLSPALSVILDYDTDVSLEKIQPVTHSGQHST

As to `CCNC(=O)N[C@H]1CC[C@H](CCN2CCN(c3cccc(Cl)c3Cl)CC2)CC1`, the IC50 (usually the midpoint of a concentration-inhibition curve) on D(2) dopamine receptor is 0.0169 µM; on D(3) dopamine receptor, 0.00034 µM. In the data set on Mus musculus, the 50% effective dose (ED50) (in general, the dose that gives a 50% effect, or the effect in half of the subjects) turned out to be 0.38 mg/kg.

On to `CCOC(=O)N[C@H]1CC[C@H](CCN2CCN(Cc3cccc(C(F)(F)F)c3)CC2)CC1`, for which the half-maximal inhibitory concentration (IC50) on D(2) dopamine receptor amounted to 0.025 µM; on D(3) dopamine receptor, 0.0051 µM. In the data set with Mus musculus, the ED50 amounted to 5.37 mg/kg.

As for `CN(C)C(=O)N[C@H]1CC[C@H](CCN2CCN(c3ccc(Cl)c(Cl)c3)CC2)CC1`, the figures for the inhibitory constant (Ki) (on D(2) dopamine receptor; in data set [2]; at D(3) dopamine receptor) were 0.11 µM, 0.0296 µM and 0.0033 µM, respectively. In addition, the Ratio Ki in the data set listed under Rattus norvegicus [1] worked out at 8.9.

Regarding `CN(C)C(=O)N[C@H]1CC[C@H](CCN2CCN(c3cc(Cl)ccc3Cl)CC2)CC1`, the values for the Ki (at D(2) dopamine receptor; in data set [2]; at D(3) dopamine receptor) were 0.0082 µM, 0.0349 µM and 0.00066 µM, respectively. Moreover, the Ratio Ki in the data set filed under Rattus norvegicus [1] came to 52.8.

As for `CN(C)C(=O)N[C@H]1CC[C@H](CCN2CCN(c3ccc(Cl)cc3Cl)CC2)CC1`, the results for the Ki (on D(2) dopamine receptor; in data set [2]; on D(3) dopamine receptor) were 0.106 µM, 0.156 µM and 0.0054 µM, respectively. In addition, in the data set filed under Rattus norvegicus [1], the Ratio Ki is 28.9.

`CN(C)C(=O)N[C@H]1CC[C@H](CCN2CCN(c3cccc(Cl)c3Cl)CC2)CC1.Cl` [CARIPRAZINE HYDROCHLORIDE]: the IC50 on D(2) dopamine receptor was […]; in data set [5], over 1 µM; on D(1B) dopamine receptor it was over 1 µM; at D(1A) dopamine receptor, over 1 µM. For the same compound, the highest level in [3] (Cmax) was 0.091 µg/mL. In the data set on Rattus norvegicus [4], this compound had an MED of over 85 mg/kg. In data set [6], the time of peak concentration (Tmax) (commonly the time at which the peak concentration occurs) stood at 0.5 h. Further, the Ki (commonly a measure of affinity in units of concentration, obtained from inhibition or displacement) in data set [2] came to 0.214 µM. Further, the remaining at 20 min, 2.5 µM in data set [7] came to 96%; in [9], 93%. In data set [8], the half-life was 2 h. The Kp in data set [10] worked out at 7.6. In addition, the bioavailability (usually dose-corrected exposure relative to a reference, in per cent) in [11] was 52%.

As for `CC(=O)N[C@H]1CC[C@H](CCN2CCN(c3cccc(Cl)c3Cl)CC2)CC1`, the half-maximal inhibitory concentration (IC50) is 0.0023 µM at D(2) dopamine receptor and 0.00029 µM at D(3) dopamine receptor. Further, in the data set on Mus musculus, the 50% effective dose (ED50) is 0.17 mg/kg.

With `CN(C)C(=O)N[C@H]1CC[C@H](CCN2CCN(c3cc(Cl)cc(Cl)c3)CC2)CC1`, the remaining at 20 min, 2.5 µM in data set [7] turned out to be 58%; in [9], 73%.

Turning to `CC(=O)N[C@H]1CC[C@H](CCN2CCN(c3cc(C#N)cc(C(F)(F)F)c3)CC2)CC1`, the half-inhibitory concentration (IC50) stood at 0.143 µM at D(2) dopamine receptor and 0.0019 µM at D(3) dopamine receptor. Moreover, the ED50 in the data set on Mus musculus was 1.54 mg/kg.

As for `CS(=O)(=O)N[C@H]1CC[C@H](CCN2CCN(Cc3cccc(C(F)(F)F)c3)CC2)CC1`, the IC50 was 0.158 µM on D(2) dopamine receptor and 0.011 µM at D(3) dopamine receptor. For the same compound, the ED50 in the data set with Mus musculus worked out at 1.34 mg/kg.
